Results from PubChem BioAssay.
Inconclusive results are not listed.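 The calls were made as follows, unless noted: active = viability at or below 27.92% in each of two runs, the all-compound median minus 4 SD; inconclusive = no clear call, values can overlap the other calls; inactive = the rest.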

Legend:
[1] = OD615 S. cerevisiae growth inhibition, permissive medium, pilot counter-assay, permissive growth control for S. cerevisiae lifespan shortening project (AID 705;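 active = growth inhibition above 25% in both replicates, a cutoff set 3 SD above the mean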); conditions: OD615, 24 h, at 10 µM, stronger effect = higher value
In short: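 assay system = Saccharomyces cerevisiae strain carrying genetically modified DeaD replicative-lifespan system | technique = absorbance (optical density) at 615 nm | buffer or medium = permissive raffinose/galactose medium | timing = cells pre-grown 4 h, then 24 h compound exposure, 30 °C humidified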

[2] = Restrictive medium S. cerevisiae growth inhibition, OD615, pilot screen of yeast lifespan reduction project, restrictive growth control (AID 706;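 active = growth inhibition above a set limit, 3 SD over mean compound inhibition, in both replicates, cut at about 43% in these data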;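 also: modified DeaD lifespan yeast strain shifted to restrictive glucose medium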); conditions: OD615, 48 h, at 10 µM, stronger effect = higher value
In short: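 System: modified S. cerevisiae. Buffer or medium: CSMM-D glucose medium. Incubation: 4 h pre-growth plus 48 h compound exposure, 30 °C. Detection: absorbance (optical density) measured at 615 nm.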

[3] = viability gain of MRP-1-high H69AR cells under doxorubicin, pilot screen, MRP-1 activator project, CellTiter-Glo, duplicate (AID 807;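 active = viability increase at or above a cutoff of the median across tested compounds plus 3 SD, cut at about 8.5% in these data, passing the limit was not always enough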;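 also: compound pretreatment 18-22 h then 72 h combined with doxorubicin; 0% = doxorubicin alone and 100% = vehicle without doxorubicin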); conditions: H69AR viability with doxorubicin, CellTiter-Glo luminescence; at 10 µM; stronger effect = higher value
[4] = growth suppression of beta-catenin knockout HCT116, pilot screen, human colon tumor cells (AID 823;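 active = cell viability at or below a set limit in both duplicate runs, the limit being the all-compound median minus 4 SD, cut at about 23% in these data, passing the limit was not always enough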;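 also: 0% = wells killed by 20 µM Hyamine and 100% = untreated DMSO cell wells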); conditions: CellTiter-Glo, 60 h, at 10 µM, stronger effect = lower value
[5] = growth suppression of PTEN-deleted HCT116, pilot screen, cell-based, HCT116 clonal line, CellTiter-Glo (AID 824); conditions: 60 h, at 10 µM, stronger effect = lower value;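 also: 0% = 20 µM Hyamine control and 100% = vehicle cell control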
[6] = inhibitors of the yeast RAM network, pilot screen, dse1pr::URA3 reporter, 5-FOA selection (AID 869;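 active = inhibition over a set limit, the all-compound mean plus 3 SD, in both replicate runs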;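 also: 0% = DMSO wells with no growth and 100% = 10 µM 1-NA-PP1 with full growth; RAM network block rescues cells from 5-FOA so hits raise OD615 growth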); conditions: S. cerevisiae dse1pr::URA3 5-FOA growth, OD615, 2 d; at 10 µM; stronger effect = higher value; strain carries analog-sensitive mutant Cbk1 kinase
[7] = RAM signaling pathway blockade in yeast – S. cerevisiae, Pdr1DBD-CYC8 efflux-inhibited sensitized strain, primary screen (AID 1298;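 active = RAM network inhibition above 8.4% in each of two replicates, 3 SD over the compound average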;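 also: 0% = DMSO untreated cells without growth and 100% = 10 µM 1-NA-PP1 full growth; higher means more yeast growth rescued from 5-FOA killing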); conditions: S. cerevisiae cbk1-as DSE1-URA3 strain, 5-FOA growth OD615, 2 d; at 50 µM; stronger effect = higher value

COc1ccc(N2CCN(Cc3nc4c(c(=O)n(C)c(=O)n4C)n3Cc3cccc(C)c3)CC2)cc1
inactive: growth inhibition [1] -11.5% | growth inhibition [2] -24.2% | viability increase [3] -3.88% | viability [4] 80.1% | viability [5] 75.2% | inhibition [6] -0.7% | RAM network inhibition [7] 8.85%

COc1ccc(-c2cn3c(C)c(C(=O)N4CCN(c5ccccc5)CC4)sc3n2)cc1
inactive: growth inhibition [1] -0.58% | growth inhibition [2] -13.6% | viability increase [3] -1.3% | viability [4] 101% | viability [5] 95.6% | inhibition [6] 1.88% | RAM network inhibition [7] 0.88%

OCCN1CCN(c2ncnc3ccc(Br)cc23)CC1
inactive: growth inhibition [1] -15.5% | growth inhibition [2] 4.06% | viability increase [3] -4.77% | viability [4] 99.1% | viability [5] 96.7% | inhibition [6] -0.12% | RAM network inhibition [7] -1.2%

COc1cc(C(=O)Nc2cc(-c3nc4cc(C)ccc4o3)ccc2C)cc(OC)c1OC
inactive: growth inhibition [1] 3.69% | growth inhibition [2] 8.25% | viability increase [3] -2.34% | viability [4] 97% | viability [5] 95.2% | inhibition [6] 0.43% | RAM network inhibition [7] -0.15%

O=C(CCCC(=O)Nc1cccnc1)Nc1cccnc1
inactive: growth inhibition [1] -6.39% | growth inhibition [2] 3.58% | viability increase [3] -0.66% | viability [4] 103% | viability [5] 99.2% | inhibition [6] 0.385% | RAM network inhibition [7] 6.65%

Cc1ccccc1C(=O)NCCN=C1NS(=O)(=O)c2ccccc21
inactive: growth inhibition [1] -7.76% | growth inhibition [2] 10.5% | viability increase [3] 0.1% | viability [4] 113% | viability [5] 103% | inhibition [6] 0.69% | RAM network inhibition [7] 1.88%

COc1ccc(C2C(C(=O)Nc3cc(C)on3)c3ccccc3C(=O)N2C)cc1 (configuration not stated)
inactive: growth inhibition [1] 2.9% | growth inhibition [2] -2.79% | viability increase [3] -1.73% | viability [4] 101% | viability [5] 101% | inhibition [6] 1.46% | RAM network inhibition [7] 0.37%

O=C(NCCN1CCOCC1)c1ccc(CS(=O)(=O)c2ccc(Br)cc2)o1
inactive: growth inhibition [1] 0.315% | growth inhibition [2] -7.27% | viability increase [3] -1.79% | viability [4] 99.5% | viability [5] 97.6% | inhibition [6] 1.31% | RAM network inhibition [7] 3.72%

COc1ccccc1C(=O)Nc1ccc2oc(-c3ccc(F)cc3)nc2c1
inactive: growth inhibition [1] -2.88% | growth inhibition [2] 0.83% | viability increase [3] -2.78% | viability [4] 96% | viability [5] 96.5% | inhibition [6] 2.88% | RAM network inhibition [7] 1.85%

COc1ccc(NC(=O)C2CCN(S(=O)(=O)c3ccc(C)cc3)CC2)cc1OC
inactive: growth inhibition [1] 4.97% | growth inhibition [2] 1.39% | viability increase [3] -3.08% | viability [4] 97.1% | viability [5] 101% | inhibition [6] 2.25% | RAM network inhibition [7] 4.75%

CC(C)NC(=O)NC(=O)COc1ncnc2sccc12
inactive: growth inhibition [1] -4.68% | growth inhibition [2] -7.55% | viability increase [3] -1.28% | viability [4] 97.6% | viability [5] 105% | inhibition [6] 1.22% | RAM network inhibition [7] 2.67%

COc1ccc(NC(C)=O)cc1NC(=O)CSc1nnc(-c2cccnc2)n1C
inactive: growth inhibition [1] -5.75% | growth inhibition [2] -0.47% | viability increase [3] -0.83% | viability [4] 104% | viability [5] 100% | inhibition [6] 0.485% | RAM network inhibition [7] 1.19%

CC1(C)CC(=O)C(C=NCCCN2CCOCC2)=C(O)C1
inactive: growth inhibition [1] -0.685% | growth inhibition [2] 0.465% | viability increase [3] -0.36% | viability [4] 97.6% | viability [5] 97% | inhibition [6] -0.16% | RAM network inhibition [7] -0.83%

CCOC(=O)c1c(NC(=O)c2ccco2)sc2c1CCCC2
inactive: growth inhibition [1] -15.7% | growth inhibition [2] -15.4% | viability increase [3] 1.84% | viability [4] 97.8% | viability [5] 101% | inhibition [6] 4.13% | RAM network inhibition [7] 1.41%

CN1CCN(C(=O)C2CCCCC2C(=O)O)CC1 (configuration not stated)
inactive: growth inhibition [1] 0.81% | growth inhibition [2] -12.5% | viability increase [3] -1.14% | viability [4] 99.4% | viability [5] 99.1% | inhibition [6] 2.02% | RAM network inhibition [7] -0.26%

COc1cc2c(c(O)c1OC)C(=O)C(OC)CCC2 (configuration not stated)
inactive: growth inhibition [1] 0.06% | growth inhibition [2] -2.16% | viability increase [3] -0.47% | viability [4] 97% | viability [5] 93.7% | inhibition [6] 0.275% | RAM network inhibition [7] -0.62%

O=C(NCc1ccco1)c1ccc(S(=O)(=O)c2cccc(S(=O)(=O)N3CCOCC3)c2)cc1
inactive: growth inhibition [1] 19% | growth inhibition [2] 2.85% | viability increase [3] -4.28% | viability [4] 92.4% | viability [5] 87.1% | inhibition [6] 1.19% | RAM network inhibition [7] 3.8%

CCN(CC)c1ccc(NC(=O)CSc2nc(C)cc(=O)[nH]2)cc1
inactive: growth inhibition [1] -5.01% | growth inhibition [2] 1.71% | viability increase [3] -0.69% | viability [4] 95.7% | viability [5] 95.4% | inhibition [6] 0.125% | RAM network inhibition [7] 5.74%

CC(=O)COC(=O)c1cccc(N2C(=O)C3C4C=CC(C4)C3C2=O)c1 (configuration not stated)
inactive: growth inhibition [1] -0.62% | growth inhibition [2] 8.06% | viability increase [3] -1.07% | viability [4] 105% | viability [5] 93.5% | inhibition [6] 1.27% | RAM network inhibition [7] 0.67%

O=C(COC(=O)c1ccco1)Nc1ccc(Br)cc1
inactive: growth inhibition [1] -15.4% | growth inhibition [2] -14.3% | viability increase [3] -1.81% | viability [4] 93.5% | viability [5] 99.3% | inhibition [6] 1.45% | RAM network inhibition [7] 2.21%

O=C(CCC1CCCC1)N1CCN(C(=O)c2ccco2)CC1
inactive: growth inhibition [1] -5.94% | growth inhibition [2] -2.57% | viability increase [3] -3.59% | viability [4] 86.3% | viability [5] 83.2% | inhibition [6] 1.39% | RAM network inhibition [7] 0.98%

CCOC(=O)C1=C(C)NC(=O)NC1c1ccc(N(CC)CC)cc1 (configuration not stated)
inactive: growth inhibition [1] -11.1% | growth inhibition [2] -3.54% | viability increase [3] -1.3% | viability [4] 97.5% | viability [5] 99.3% | inhibition [6] 1.44% | RAM network inhibition [7] 1.67%

NC(=O)C1(N2CCCCC2)CCN(S(=O)(=O)c2cc(Cl)ccc2Cl)CC1
inactive: growth inhibition [1] 4.2% | growth inhibition [2] 3.53% | viability increase [3] 0.74% | viability [4] 98.7% | viability [5] 91.1% | inhibition [6] 1.56% | RAM network inhibition [7] 6.42%

COc1ccc(N2CCN(C3CC(=O)N(C)C3=O)CC2)cc1 (configuration not stated)
inactive: growth inhibition [1] -3.33% | growth inhibition [2] 2.79% | viability increase [3] -0.79% | viability [4] 103% | viability [5] 100% | inhibition [6] 1.95% | RAM network inhibition [7] 4.13%

Cc1nc(N2CCN(C)CC2)c2sc(=S)n(-c3ccccc3)c2n1
inactive: growth inhibition [1] -1.92% | growth inhibition [2] -1.67% | viability increase [3] -4.61% | viability [4] 93.4% | viability [5] 86.1% | inhibition [6] 1.31% | RAM network inhibition [7] 3.03%

Cc1n[nH]c(=O)nc1NCc1ccccc1
inactive: growth inhibition [1] -8.25% | growth inhibition [2] -29% | viability increase [3] -0.55% | viability [4] 95% | viability [5] 93.9% | inhibition [6] 1.48% | RAM network inhibition [7] 0.91%

Cc1ccc(-n2nnc3c(=O)n(CC(=O)N4CCOCC4)cnc32)cc1
inactive: growth inhibition [1] -0.37% | growth inhibition [2] 0.95% | viability increase [3] -1.94% | viability [4] 101% | viability [5] 94.2% | inhibition [6] 1.23% | RAM network inhibition [7] 3.05%

CC(C)CNC1=CC(=O)CC(c2ccco2)C1 (configuration not stated)
inactive: growth inhibition [1] -13% | growth inhibition [2] -15.9% | viability increase [3] -1.92% | viability [4] 91.5% | viability [5] 93.8% | inhibition [6] 1.17% | RAM network inhibition [7] -0.73%

CCOC(=O)N1CCN(C(=O)CCSc2ccccc2)CC1
inactive: growth inhibition [1] 2.04% | growth inhibition [2] 2.15% | viability increase [3] 0.84% | viability [4] 99.7% | viability [5] 97% | inhibition [6] 0.07% | RAM network inhibition [7] 0.95%

COc1ccc(S(=O)(=O)Cc2ccc(C(=O)NCc3cccnc3)o2)cc1
inactive: growth inhibition [1] -4.57% | growth inhibition [2] -10.1% | viability increase [3] -5% | viability [4] 88.2% | viability [5] 84% | inhibition [6] 1% | RAM network inhibition [7] 3.45%

O=C(CSc1ncn[nH]1)Nc1nnc(-c2ccccc2)s1
inactive: growth inhibition [1] 6.24% | growth inhibition [2] 11.1% | viability increase [3] 4.9% | viability [4] 94.3% | viability [5] 93.7% | inhibition [6] -0.75% | RAM network inhibition [7] 0.61%

Oc1cccc(/C=N/c2c(-c3ccco3)nc3ccccn23)c1
inactive: growth inhibition [1] -9.82% | growth inhibition [2] -4.22% | viability increase [3] -3.47% | viability [4] 87.7% | viability [5] 93.7% | inhibition [6] 2% | RAM network inhibition [7] 5.22%

Cc1noc(C(=O)N2CC3(C)CC2CC(C)(C)C3)c1Cl (configuration not stated)
inactive: growth inhibition [1] -13% | growth inhibition [2] -13.2% | viability increase [3] 0.45% | viability [4] 82.9% | viability [5] 83% | inhibition [6] -0.145% | RAM network inhibition [7] 5.28%

c1ccc(Cn2nnc3c(N4CCOCC4)ncnc32)cc1
inactive: growth inhibition [1] -15.8% | growth inhibition [2] -25.2% | viability increase [3] -1.15% | viability [4] 92.7% | viability [5] 89.5% | inhibition [6] 0.93% | RAM network inhibition [7] -0.79%

CCN(CC)CCNC(=O)c1sc2nc(-c3ccccc3)cn2c1C
inactive: growth inhibition [1] -2.38% | growth inhibition [2] 6.54% | viability increase [3] -1.73% | viability [4] 83.2% | viability [5] 81.4% | inhibition [6] 0.06% | RAM network inhibition [7] 1.57%

COc1ccc(NC(C)=O)cc1NC(=O)CSc1nnc(-c2ccncc2)n1C
inactive: growth inhibition [1] -5.57% | growth inhibition [2] -7.07% | viability increase [3] -1.99% | viability [4] 96.6% | viability [5] 106% | inhibition [6] 0.24% | RAM network inhibition [7] 0.2%
